Laboratory results as given in ChEMBL document CHEMBL1817666, “Bicephalic amphiphile architecture affects antibacterial activity” (2011).
Activity calls are given as the source filed them. The calls are words filed in the database; no cut-off is given here.

What was measured:
Assay type in all cases: functional
[1] = test system: Staphylococcus aureus; experiment: Antibacterial activity against 2.5 x 10^6 CFU/mL Staphylococcus aureus subsp. aureus ATCC 29213 assessed as time required for bacterial killing at 100 uM by microscopy based bacterial killing assay
[2] = test system: Escherichia coli; experiment: Antibacterial activity against 2.5 x 10^6 CFU/mL Escherichia coli ATCC 25922 assessed as time required for bacterial killing at 100 uM by microscopy based bacterial killing assay
[3] = test system: Enterococcus faecalis; experiment: Antibacterial activity against 2.5 x 10^6 CFU/mL Enterococcus faecalis ATCC 29212 assessed as time required for bacterial killing at 100 uM by microscopy based bacterial killing assay
[4] = test system: Pseudomonas aeruginosa; experiment: Antibacterial activity against 5 x 10^5 CFU/mL Pseudomonas aeruginosa Boston 41501 ATCC 27853 incubated for 72 hrs followed by growing of cells on trypticase soy agar plate for 24 hrs by CLSI M07-A8 broth microdilution method
Procedure, shortened: (§1)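 After the 72 h, 37 °C Mueller-Hinton microdilution (5 × 10⁵ cfu/well, triplicate wells), 100 µl from each triplicate set is plated on trypticase soy agar and incubated 24 h. MBC is the lowest concentration giving no colonies. At least 3 repeats per organism.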

[5] = test system: Staphylococcus aureus; experiment: Antibacterial activity against 5 x 10^5 CFU/mL Staphylococcus aureus subsp. aureus ATCC 29213 after 72 hrs by CLSI M07-A8 broth microdilution method
Procedure, shortened: (§2)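 Broth microdilution in Mueller-Hinton broth at 37 °C. Serially diluted compound added in triplicate wells, then overnight culture diluted to about 5 × 10⁶ cfu/mL inoculum, giving 5 × 10⁵ cfu/well. Inoculum checked by serial dilution and plating. Plates incubated 72 h at 37 °C. MIC is the lowest concentration with no growth visible by eye. At least 3 repeats per organism.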

[6] = test system: Enterococcus faecalis; experiment: Antibacterial activity against 5 x 10^5 CFU/mL Enterococcus faecalis ATCC 29212 after 72 hrs by CLSI M07-A8 broth microdilution method; procedure, shortened: as §2
[7] = test system: Staphylococcus aureus; experiment: Antibacterial activity against 5 x 10^5 CFU/mL Staphylococcus aureus subsp. aureus ATCC 29213 incubated for 72 hrs followed by growing of cells on trypticase soy agar plate for 24 hrs by CLSI M07-A8 broth microdilution method; procedure, shortened: as §1
[8] = test system: Escherichia coli; experiment: Antibacterial activity against 5 x 10^5 CFU/mL Escherichia coli ATCC 25922 after 72 hrs by CLSI M07-A8 broth microdilution method; procedure, shortened: as §2
[9] = test system: Pseudomonas aeruginosa; experiment: Antibacterial activity against 5 x 10^5 CFU/mL Pseudomonas aeruginosa Boston 41501 ATCC 27853 after 72 hrs by CLSI M07-A8 broth microdilution method; procedure, shortened: as §2
[10] = test system: Enterococcus faecalis; experiment: Antibacterial activity against 5 x 10^5 CFU/mL Enterococcus faecalis ATCC 29212 incubated for 72 hrs followed by growing of cells on trypticase soy agar plate for 24 hrs by CLSI M07-A8 broth microdilution method; procedure, shortened: as §1
[11] = test system: Escherichia coli; experiment: Antibacterial activity against 5 x 10^5 CFU/mL Escherichia coli ATCC 25922 incubated for 72 hrs followed by growing of cells on trypticase soy agar plate for 24 hrs by CLSI M07-A8 broth microdilution method; procedure, shortened: as §1

Row | Molecule | Time [1] [h] | Time [2] [h] | Activity [3] | MBC [4] [µM] | MIC ([5]; ATCC 29213, 72 h) [µM] | MIC ([6]; ATCC 29212, 72 h) [µM] | MBC [7] [µM] | MIC ([8]; ATCC 25922, 72 h) [µM] | MIC ([9]; Boston 41501 ATCC 27853, 72 h) [µM] | MBC [10] [µM] | MBC [11] [µM] | Time [3] [h] | Activity [2] | Activity [1] | MIC [5] [µM] | MIC [6] [µM] | MIC [8] [µM] | MIC [9] [µM]
1 | CCCCCCCCCCCCCCCCOc1cc(C[N+](C)(C)C)ccc1C[N+](C)(C)C.[Br-].[Br-] | 24 | 2 | inactive | 125 | 16 | 50 | 16 | 63 | 125 | 50 | 63 |  |  |  |  |  |  | 
2 | CCCCCCCCCCOc1ccc(C[N+](C)(C)C)cc1.[Br-] | 0.5 | 0.5 |  | 250 | 8 | 16 | 8 | 63 | 250 | 16 | 63 | 0.5 |  |  |  |  |  | 
3 | CCCCCCCCCCCC[N+](C)(C)C |  |  |  | > 500 | 63 | 125 | 63 | 250 | > 500 | 125 | 250 |  |  |  |  |  |  | 
4 | CCCCCCCCCCCCCCOc1cc(C[N+](C)(C)C)cc(C[N+](C)(C)C)c1.[Br-].[Br-] | 0.25 | 1 |  | 63 | 4 | 31 | 4 | 31 | 63 | 31 | 31 | 0.25 |  |  |  |  |  | 
5 | CCCCCCCCCCCCCCOc1c(C[N+](C)(C)C)cccc1C[N+](C)(C)C.[Br-].[Br-] | 48 |  | inactive | 500 | 16 | 50 | 16 | 125 | 500 | 50 | 125 |  | inactive |  |  |  |  | 
6 | CCCCCCCCCCCCCCOc1cccc(C[N+](C)(C)C)c1C[N+](C)(C)C.[Br-].[Br-] | 1 | 0.5 |  | 125 | 6 | 31 | 6 | 63 | 125 | 31 | 63 | 24 |  |  |  |  |  | 
7 | CCCCCCCCCCCCOc1cc(C[N+](C)(C)C)ccc1C[N+](C)(C)C |  |  | inactive | > 500 | 31 | 125 | 31 | 500 | > 500 | 125 | 500 |  | inactive | inactive |  |  |  | 
8 | CCCCCCCCCCCCCCOc1ccc(C[N+](C)(C)C)cc1.[Br-] | 0.25 |  |  | > 500 | 6 | 16 | 6 | > 500 | > 500 | 16 | > 500 | 0.25 | inactive |  |  |  |  | 
9 | CCCCCCCCCCCCOS(=O)(=O)[O-].[Na+] [SODIUM LAURYL SULFATE] |  |  |  | > 500 | 250 | 500 | 250 | > 500 | > 500 | 500 | > 500 |  |  |  |  |  |  | 
10 | CCCCCCCCCCOc1cc(C[N+](C)(C)C)ccc1C[N+](C)(C)C |  |  | inactive | > 500 | 250 | 500 | 250 | > 500 | > 500 | 500 | > 500 |  | inactive | inactive |  |  |  | 
11 | CCCCCCCCCCCCCCCCOc1cc(C[N+](C)(C)C)cc(C[N+](C)(C)C)c1.[Br-].[Br-] | 0.25 | 0.25 |  | 125 | 8 | 31 | 8 | 63 | 125 | 31 | 63 | 0.25 |  |  |  |  |  | 
12 | CCCCCCCCCCCCCCOc1cc(C[N+](C)(C)C)ccc1C[N+](C)(C)C.[Br-].[Br-] | 48 | 72 |  | 250 | 16 | 31 | 16 | 63 | 250 | 31 | 63 | 48 |  |  |  |  |  | 
13 | CCCCCCCCCCCCCCOc1ccc(C[N+](C)(C)C)cc1C[N+](C)(C)C.[Br-].[Br-] | 1 | 1 |  | 125 | 6 | 16 | 6 | 31 | 125 | 16 | 31 | 2 |  |  |  |  |  | 
14 | CCCCCCCCCCCCCCCCCCOc1cc(C[N+](C)(C)C)ccc1C[N+](C)(C)C.[Br-].[Br-] | 0.25 | 0.5 |  | 250 | 16 | 31 | 16 | 63 | 250 | 31 | 63 | 0.25 |  |  |  |  |  | 
15 | N,N,N-trimethylhexadecan-1-aminium bromide |  |  |  | > 500 |  |  | 4 |  |  | 4 | 63 |  |  |  | 4 | 4 | 63 | > 500
